Results gathered from unrelated publications.
Protocols differ between the studies behind these lines.
Target: Ephrin type-A receptor 7 (EPHA7, Homo sapiens, UniProt Q15375)

| Compound | observed | method | tested at | remaining binding |
| --- | --- | --- | --- | --- |
| Cc1cnn2ncc(-c3ccnc(N(C)C)n3)c2c1 | binding | – | 1 µM | 100% |
| Cc1cnc(Nc2ccc(C(=O)N3CCC(N4CCCC4)CC3)cc2)nc1-c1cc2ccccc2s1 | binding | competition with immobilised ligand | 1 µM | 67% |
| CN(C)c1nccc(-c2cnc3ncccn23)n1 | binding | – | 1 µM | 68% |
| O=C(Nc1cccnn1)N1CCC(=Cc2cccc(Oc3ccc(C(F)(F)F)cn3)c2)CC1 | cell-free assay | competition with immobilised ligand | 1 µM | 95% |
| COc1ccnn2ncc(-c3ccnc(N(C)C)n3)c12 | binding | – | 1 µM | 93% |
| C[C@@H](c1ccc(-n2cnc3c(N)ncnc32)cc1)N1CCc2nn(C)c(Cc3ccccc3)c2C1=O | binding | competition with immobilised ligand | 0.1 µM | 69% |
| O=C1NC(c2ccccn2)Sc2ccccc21 (centres unmarked) | cell-free assay | competition with immobilised ligand | 1 µM | 72% |
| N[C@@H]1CCN(c2nccc(-c3cnn4ncccc34)n2)C1 | binding | – | 1 µM | 91% |
| Cc1cc(-n2nc(Cc3cc(F)cc(C(F)(F)F)c3)nc2C)ccc1C(N)=O | cell-free assay | competition with immobilised ligand | 1 µM | 98% |
| COc1cnc(Nc2cccc(S(N)(=O)=O)c2)nc1N1CCN(c2ccccc2)CC1 | binding | competition with immobilised ligand | 1 µM | 86% |
| CNC(=O)Nc1ccc2c(c1)[C@@]1(CC2)OC(=O)N(CC(=O)N(Cc2ccc(F)cc2)[C@@H](C)C(F)(F)F)C1=O | cell-free assay | competition with immobilised ligand | 1 µM | 100% |
| O=C(NCCCN1CCOCC1)c1ccc(Nc2nccc(-c3cc4ccccc4s3)n2)cc1 | binding | competition with immobilised ligand | 1 µM | 100% |
| C[C@@H]1CCN(c2nccc(-c3cnn4ncccc34)n2)C1 | binding | – | 1 µM | 84% |
| COc1cnc(Nc2cccc(S(N)(=O)=O)c2)nc1N1CCN(c2ccccc2)C(=O)C1 | binding | competition with immobilised ligand | 1 µM | 100% |
| c1cncc(-c2cccc(Nc3nccc(NC4CCCCC4)n3)c2)c1 | binding | competition with immobilised ligand | 10 µM | 100% |
| O=C(c1ccc(Nc2ncc(Cl)c(-c3ccc(Cl)s3)n2)cc1)N1CCC(N2CCCC2)CC1 | binding | competition with immobilised ligand | 1 µM | 56% |
| CN(C)C(=O)Cn1cc(-c2nc(C3(c4ccc(-c5cnc(N)nc5)cc4)CC3)no2)cn1 | cell-free assay | competition with immobilised ligand | 1 µM | 92% |
| CN(CCCC(F)(F)F)c1nccc(-c2cnn3ncccc23)n1 | binding | – | 1 µM | 96% |
| CCOC(=O)c1cc2cc(-c3cc(C(=O)NCc4ccc(C(=O)O)cc4)nn3C)ccc2[nH]1 | cell-free assay | competition with immobilised ligand | 0.1 µM | 97% |
| O=C(Nc1c[nH]nc1C(=O)NC1CCNCC1)c1cc(F)cc(F)c1 | binding | competition with immobilised ligand | 1 µM | 100% |
